Experimental data taken from ChEMBL document CHEMBL1811853, “Design and evaluation of 3-aminopyrazolopyridinone kinase inhibitors inspired by the natural product indirubin” (Bioorg Med Chem, 2011).
In brackets after ≈: the same amount, converted by molar mass.

Experiments:
[1] = Aqueous solubility of the compound by HPLC analysis; assay type: physicochemical; conditions: water
Method in brief: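 Solubility determined by HPLC measurement of the concentration in saturated aqueous solutions of the compounds.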

[2] = molecular target: RAC-alpha serine/threonine-protein kinase (Homo sapiens) (UniProt P31749); assay: Inhibition of AKT1 at 30 uM by microfluidic mobility shift assay
Method in brief: (§1)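 Single-concentration screen, singlicate, 30 uM final (diluted from 1 mM DMSO solutions), fluorescently tagged peptide substrate appropriate to each kinase, ATP at apparent Km for each protein. Phosphorylated and unphosphorylated peptides separated electrophoretically; conversion is the phosphorylated peak area over the sum of both peaks. No-inhibitor and no-ATP controls; H89 reference on each plate.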

[3] = molecular target: Tyrosine-protein kinase Lyn (Homo sapiens, UniProt P07948); assay: Inhibition of LYN at 30 uM by microfluidic mobility shift assay; method in brief: as §1
[4] = molecular target: Ribosomal protein S6 kinase alpha-1 (Homo sapiens) (UniProt Q15418); assay: Inhibition of RSK1 at 30 uM by microfluidic mobility shift assay; method in brief: as §1
[5] = molecular target: T1, MAP kinase-activated protein kinase 5 (Homo sapiens) (UniProt Q8IW41); assay: Inhibition of PRAK1 at 30 uM by microfluidic mobility shift assay; method in brief: as §1
T1 sequence (whole entry): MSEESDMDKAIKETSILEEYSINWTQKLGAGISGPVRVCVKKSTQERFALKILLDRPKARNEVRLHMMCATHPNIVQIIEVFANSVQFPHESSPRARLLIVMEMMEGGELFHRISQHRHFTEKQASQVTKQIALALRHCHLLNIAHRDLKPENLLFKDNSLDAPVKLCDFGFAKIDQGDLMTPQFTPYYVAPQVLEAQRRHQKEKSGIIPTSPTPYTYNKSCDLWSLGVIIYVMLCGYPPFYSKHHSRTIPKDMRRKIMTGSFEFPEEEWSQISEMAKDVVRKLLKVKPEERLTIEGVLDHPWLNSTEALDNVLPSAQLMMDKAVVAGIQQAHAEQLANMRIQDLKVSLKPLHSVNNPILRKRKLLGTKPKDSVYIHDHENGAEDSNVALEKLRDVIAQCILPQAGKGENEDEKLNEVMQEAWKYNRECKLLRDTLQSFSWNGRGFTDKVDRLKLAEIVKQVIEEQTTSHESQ

[6] = molecular target: Serine/threonine-protein kinase Chk2 (Homo sapiens, UniProt O96017); assay: Inhibition of CHK2 at 30 uM by microfluidic mobility shift assay; method in brief: as §1
[7] = molecular target: Insulin receptor (Homo sapiens) (UniProt P06213); assay: Inhibition of INSR at 30 uM by microfluidic mobility shift assay; method in brief: as §1
[8] = molecular target: Tyrosine-protein kinase ABL1 (Homo sapiens, UniProt P00519); assay: Inhibition of ABL at 30 uM by microfluidic mobility shift assay; method in brief: as §1
[9] = molecular target: Tyrosine-protein kinase Fyn (Homo sapiens, UniProt P06241); assay: Inhibition of FYN at 30 uM by microfluidic mobility shift assay; method in brief: as §1
[10] = molecular target: T2, Aurora kinase A (Homo sapiens) (UniProt O14965); assay: Inhibition of AurA at 30 uM by microfluidic mobility shift assay; method in brief: as §1
T2 sequence (whole entry): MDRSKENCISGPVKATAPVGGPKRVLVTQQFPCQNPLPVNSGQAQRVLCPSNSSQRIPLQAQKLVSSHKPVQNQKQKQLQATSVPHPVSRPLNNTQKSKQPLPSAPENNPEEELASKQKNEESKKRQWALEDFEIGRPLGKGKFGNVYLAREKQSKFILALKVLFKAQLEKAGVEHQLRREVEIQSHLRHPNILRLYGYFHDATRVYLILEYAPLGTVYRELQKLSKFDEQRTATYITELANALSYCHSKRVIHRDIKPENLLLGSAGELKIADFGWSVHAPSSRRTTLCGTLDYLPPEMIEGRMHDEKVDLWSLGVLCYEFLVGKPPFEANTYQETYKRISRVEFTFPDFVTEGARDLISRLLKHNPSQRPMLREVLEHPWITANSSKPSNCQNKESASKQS

[11] = molecular target: Mitogen-activated protein kinase 3 (Homo sapiens) (UniProt P27361); assay: Inhibition of ERK1 at 30 uM by microfluidic mobility shift assay; method in brief: as §1
[12] = molecular target: T3, Protein kinase C zeta type (Homo sapiens) (UniProt Q05513); assay: Inhibition of PKCz at 30 uM by microfluidic mobility shift assay; method in brief: as §1
T3 sequence (whole entry): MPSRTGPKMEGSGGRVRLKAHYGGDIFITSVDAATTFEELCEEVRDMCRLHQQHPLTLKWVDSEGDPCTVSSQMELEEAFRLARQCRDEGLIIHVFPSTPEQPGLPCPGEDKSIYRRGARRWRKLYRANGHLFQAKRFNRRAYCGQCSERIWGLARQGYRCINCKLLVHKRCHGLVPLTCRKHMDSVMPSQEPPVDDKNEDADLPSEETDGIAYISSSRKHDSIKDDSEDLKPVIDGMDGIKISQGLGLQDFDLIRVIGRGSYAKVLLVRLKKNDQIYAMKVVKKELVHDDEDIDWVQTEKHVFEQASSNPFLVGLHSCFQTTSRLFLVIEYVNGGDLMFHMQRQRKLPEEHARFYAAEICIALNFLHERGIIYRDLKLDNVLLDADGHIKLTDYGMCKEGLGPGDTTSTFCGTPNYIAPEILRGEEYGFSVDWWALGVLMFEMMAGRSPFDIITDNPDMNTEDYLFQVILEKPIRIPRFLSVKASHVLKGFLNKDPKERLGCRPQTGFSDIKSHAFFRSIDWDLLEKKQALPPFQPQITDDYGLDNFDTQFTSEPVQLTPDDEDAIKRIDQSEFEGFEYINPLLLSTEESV

[13] = molecular target: Glycogen synthase kinase-3 beta (Homo sapiens) (UniProt P49841); assay: Inhibition of GSK3B at 30 uM by microfluidic mobility shift assay; method in brief: as §1
[14] = molecular target: MAP kinase-activated protein kinase 2 (Homo sapiens, UniProt P49137); assay: Inhibition of MAPKAPK2 at 30 uM by microfluidic mobility shift assay; method in brief: as §1
[15] = molecular target: Mitogen-activated protein kinase 14 (Homo sapiens, UniProt Q16539); assay: Inhibition of p38alpha at 30 uM by microfluidic mobility shift assay; method in brief: as §1
[16] = molecular target: Mitogen-activated protein kinase 1 (Homo sapiens) (UniProt P28482); assay: Inhibition of ERK2 at 30 uM by microfluidic mobility shift assay; method in brief: as §1
[17] = molecular target: RAC-beta serine/threonine-protein kinase (Homo sapiens) (UniProt P31751); assay: Inhibition of AKT2 at 30 uM by microfluidic mobility shift assay; method in brief: as §1
[18] = molecular target: Ribosomal protein S6 kinase alpha-5 (Homo sapiens) (UniProt O75582); assay: Inhibition of MSK1 at 30 uM by microfluidic mobility shift assay; method in brief: as §1
[19] = molecular target: Proto-oncogene tyrosine-protein kinase Src (Homo sapiens, UniProt P12931); assay: Inhibition of SRC at 30 uM by microfluidic mobility shift assay; method in brief: as §1
[20] = molecular target: T4, Serine/threonine-protein kinase Chk1 (Homo sapiens) (UniProt O14757); assay: Inhibition of CHK1 at 30 uM by microfluidic mobility shift assay; method in brief: as §1
T4 sequence (whole entry): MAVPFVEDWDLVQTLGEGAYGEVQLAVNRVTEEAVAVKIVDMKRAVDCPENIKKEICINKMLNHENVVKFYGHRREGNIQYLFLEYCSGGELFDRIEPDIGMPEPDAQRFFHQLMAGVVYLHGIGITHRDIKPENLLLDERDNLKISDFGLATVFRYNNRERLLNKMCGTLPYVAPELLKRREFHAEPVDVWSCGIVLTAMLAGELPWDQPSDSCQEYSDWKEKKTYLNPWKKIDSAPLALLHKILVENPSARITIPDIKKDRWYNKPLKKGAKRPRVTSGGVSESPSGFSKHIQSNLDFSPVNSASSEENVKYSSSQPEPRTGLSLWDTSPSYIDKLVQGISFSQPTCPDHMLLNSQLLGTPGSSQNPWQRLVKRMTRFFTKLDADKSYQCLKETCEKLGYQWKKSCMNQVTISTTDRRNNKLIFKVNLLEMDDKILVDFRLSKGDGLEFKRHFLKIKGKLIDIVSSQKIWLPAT

[21] = Inhibition of PKA at 30 uM by microfluidic mobility shift assay; method in brief: as §1
[22] = molecular target: Tyrosine-protein kinase Lck (Homo sapiens, UniProt P06239); assay: Inhibition of LCK at 30 uM by microfluidic mobility shift assay; method in brief: as §1
[23] = molecular target: T5, Serine/threonine-protein kinase D2 (Homo sapiens) (UniProt Q9BZL6); assay: Inhibition of PKD2 at 30 uM by microfluidic mobility shift assay; method in brief: as §1
T5 sequence (whole entry): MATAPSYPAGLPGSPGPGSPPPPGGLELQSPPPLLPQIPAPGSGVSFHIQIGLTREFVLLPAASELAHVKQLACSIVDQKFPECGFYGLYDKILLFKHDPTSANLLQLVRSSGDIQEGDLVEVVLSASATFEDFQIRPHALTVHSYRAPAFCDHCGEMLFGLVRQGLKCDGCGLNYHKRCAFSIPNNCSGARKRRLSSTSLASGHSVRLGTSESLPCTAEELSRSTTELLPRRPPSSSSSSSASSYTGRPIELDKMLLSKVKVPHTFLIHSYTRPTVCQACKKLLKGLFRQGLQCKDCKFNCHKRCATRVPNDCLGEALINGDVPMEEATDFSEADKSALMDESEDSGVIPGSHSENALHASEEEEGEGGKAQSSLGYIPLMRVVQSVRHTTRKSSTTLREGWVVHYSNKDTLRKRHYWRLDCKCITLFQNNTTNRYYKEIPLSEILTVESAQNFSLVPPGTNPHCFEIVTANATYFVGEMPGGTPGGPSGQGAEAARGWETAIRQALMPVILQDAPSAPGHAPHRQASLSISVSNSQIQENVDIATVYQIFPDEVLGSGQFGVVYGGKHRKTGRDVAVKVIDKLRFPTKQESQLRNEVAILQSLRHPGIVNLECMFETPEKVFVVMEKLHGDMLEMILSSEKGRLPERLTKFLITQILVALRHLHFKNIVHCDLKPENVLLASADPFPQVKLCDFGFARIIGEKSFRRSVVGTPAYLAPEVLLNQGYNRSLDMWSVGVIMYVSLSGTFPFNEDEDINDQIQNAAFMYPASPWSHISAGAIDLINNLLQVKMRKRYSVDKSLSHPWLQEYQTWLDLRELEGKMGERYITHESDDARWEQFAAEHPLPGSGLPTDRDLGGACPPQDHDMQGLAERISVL

RAC-alpha serine/threonine-protein kinase (Homo sapiens), sequence (P31749 whole entry): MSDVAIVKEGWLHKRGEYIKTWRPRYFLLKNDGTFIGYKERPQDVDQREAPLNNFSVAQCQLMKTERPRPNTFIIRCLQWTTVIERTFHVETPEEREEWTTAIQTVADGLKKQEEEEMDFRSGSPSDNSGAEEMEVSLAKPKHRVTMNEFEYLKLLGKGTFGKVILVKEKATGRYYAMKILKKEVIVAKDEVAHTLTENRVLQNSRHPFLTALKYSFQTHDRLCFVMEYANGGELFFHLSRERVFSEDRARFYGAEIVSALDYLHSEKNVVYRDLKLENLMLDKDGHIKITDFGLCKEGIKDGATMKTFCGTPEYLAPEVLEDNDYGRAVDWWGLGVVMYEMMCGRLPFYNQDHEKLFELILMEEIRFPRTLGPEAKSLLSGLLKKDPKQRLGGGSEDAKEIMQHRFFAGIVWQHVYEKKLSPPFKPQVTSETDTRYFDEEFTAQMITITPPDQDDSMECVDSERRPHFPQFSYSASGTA
MAP kinase-activated protein kinase 2, sequence (P49137 whole entry, looked up): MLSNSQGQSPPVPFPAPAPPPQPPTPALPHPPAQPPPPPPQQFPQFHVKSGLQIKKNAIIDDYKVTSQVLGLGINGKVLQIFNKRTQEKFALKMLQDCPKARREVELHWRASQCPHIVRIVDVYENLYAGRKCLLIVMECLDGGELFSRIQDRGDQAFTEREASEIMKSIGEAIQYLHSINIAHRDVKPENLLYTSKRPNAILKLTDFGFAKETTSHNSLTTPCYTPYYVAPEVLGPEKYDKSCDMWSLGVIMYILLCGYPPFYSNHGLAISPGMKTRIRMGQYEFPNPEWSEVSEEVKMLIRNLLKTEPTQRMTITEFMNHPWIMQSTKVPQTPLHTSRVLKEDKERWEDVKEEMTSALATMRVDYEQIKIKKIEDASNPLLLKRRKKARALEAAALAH
Tyrosine-protein kinase Fyn, sequence (P06241 2-537 limits assumed): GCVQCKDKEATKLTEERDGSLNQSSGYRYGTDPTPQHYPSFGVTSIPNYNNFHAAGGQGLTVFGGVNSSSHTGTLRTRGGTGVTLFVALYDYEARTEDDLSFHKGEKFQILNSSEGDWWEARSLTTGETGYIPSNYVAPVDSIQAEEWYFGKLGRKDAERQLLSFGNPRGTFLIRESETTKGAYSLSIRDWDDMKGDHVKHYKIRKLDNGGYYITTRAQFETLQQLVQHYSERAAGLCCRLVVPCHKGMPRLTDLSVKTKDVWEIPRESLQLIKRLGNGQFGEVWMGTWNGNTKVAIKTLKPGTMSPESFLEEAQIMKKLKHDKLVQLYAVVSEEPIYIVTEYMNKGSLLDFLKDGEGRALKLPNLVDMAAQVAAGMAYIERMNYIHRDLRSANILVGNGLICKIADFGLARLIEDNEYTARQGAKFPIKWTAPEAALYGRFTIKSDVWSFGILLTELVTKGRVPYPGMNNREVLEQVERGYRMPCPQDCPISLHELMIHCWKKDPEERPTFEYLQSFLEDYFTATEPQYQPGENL
Serine/threonine-protein kinase Chk2, sequence (O96017 whole entry): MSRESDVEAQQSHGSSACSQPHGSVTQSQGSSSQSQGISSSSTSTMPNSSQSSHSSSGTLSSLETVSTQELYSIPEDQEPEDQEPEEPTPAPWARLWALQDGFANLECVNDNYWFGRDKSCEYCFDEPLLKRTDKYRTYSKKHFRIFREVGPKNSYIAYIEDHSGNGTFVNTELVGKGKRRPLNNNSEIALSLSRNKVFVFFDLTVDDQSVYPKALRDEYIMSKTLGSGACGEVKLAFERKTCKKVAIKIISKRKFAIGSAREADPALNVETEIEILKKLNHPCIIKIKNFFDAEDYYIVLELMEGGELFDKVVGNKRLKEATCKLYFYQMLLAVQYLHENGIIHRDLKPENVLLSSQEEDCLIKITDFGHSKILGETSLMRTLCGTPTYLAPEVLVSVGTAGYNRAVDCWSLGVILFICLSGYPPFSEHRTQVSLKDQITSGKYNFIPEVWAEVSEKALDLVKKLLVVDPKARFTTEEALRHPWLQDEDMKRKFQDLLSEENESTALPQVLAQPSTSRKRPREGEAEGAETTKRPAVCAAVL
Tyrosine-protein kinase Lck, sequence (P06239 2-509 limits assumed): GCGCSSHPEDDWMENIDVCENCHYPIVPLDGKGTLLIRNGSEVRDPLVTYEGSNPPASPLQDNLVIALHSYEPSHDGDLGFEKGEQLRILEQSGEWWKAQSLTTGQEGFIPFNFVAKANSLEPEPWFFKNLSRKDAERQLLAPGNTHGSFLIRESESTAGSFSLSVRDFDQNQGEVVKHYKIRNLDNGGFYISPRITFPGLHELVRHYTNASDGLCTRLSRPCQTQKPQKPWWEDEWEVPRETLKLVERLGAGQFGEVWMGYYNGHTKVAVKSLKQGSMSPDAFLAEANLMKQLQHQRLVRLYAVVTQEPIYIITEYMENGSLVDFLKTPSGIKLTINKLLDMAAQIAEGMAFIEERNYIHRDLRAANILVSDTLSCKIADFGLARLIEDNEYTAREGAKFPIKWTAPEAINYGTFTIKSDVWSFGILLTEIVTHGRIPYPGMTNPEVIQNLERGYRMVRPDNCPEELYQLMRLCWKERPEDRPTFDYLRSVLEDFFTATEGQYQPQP
Tyrosine-protein kinase Lyn, sequence (P07948 2-512 limits assumed): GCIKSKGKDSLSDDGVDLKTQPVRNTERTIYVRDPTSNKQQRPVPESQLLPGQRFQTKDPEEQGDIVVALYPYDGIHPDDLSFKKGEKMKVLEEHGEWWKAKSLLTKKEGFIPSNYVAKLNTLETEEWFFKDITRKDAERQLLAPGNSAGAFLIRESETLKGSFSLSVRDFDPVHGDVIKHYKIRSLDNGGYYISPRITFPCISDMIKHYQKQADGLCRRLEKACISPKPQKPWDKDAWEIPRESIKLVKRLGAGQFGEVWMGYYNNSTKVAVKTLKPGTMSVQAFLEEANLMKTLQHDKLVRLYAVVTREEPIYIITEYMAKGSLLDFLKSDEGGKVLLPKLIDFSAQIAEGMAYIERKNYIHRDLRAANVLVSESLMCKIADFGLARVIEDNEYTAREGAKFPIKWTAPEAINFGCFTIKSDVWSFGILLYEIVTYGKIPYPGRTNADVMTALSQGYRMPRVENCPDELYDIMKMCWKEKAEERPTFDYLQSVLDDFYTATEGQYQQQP
Ribosomal protein S6 kinase alpha-5 (Homo sapiens), sequence (O75582 whole entry, looked up): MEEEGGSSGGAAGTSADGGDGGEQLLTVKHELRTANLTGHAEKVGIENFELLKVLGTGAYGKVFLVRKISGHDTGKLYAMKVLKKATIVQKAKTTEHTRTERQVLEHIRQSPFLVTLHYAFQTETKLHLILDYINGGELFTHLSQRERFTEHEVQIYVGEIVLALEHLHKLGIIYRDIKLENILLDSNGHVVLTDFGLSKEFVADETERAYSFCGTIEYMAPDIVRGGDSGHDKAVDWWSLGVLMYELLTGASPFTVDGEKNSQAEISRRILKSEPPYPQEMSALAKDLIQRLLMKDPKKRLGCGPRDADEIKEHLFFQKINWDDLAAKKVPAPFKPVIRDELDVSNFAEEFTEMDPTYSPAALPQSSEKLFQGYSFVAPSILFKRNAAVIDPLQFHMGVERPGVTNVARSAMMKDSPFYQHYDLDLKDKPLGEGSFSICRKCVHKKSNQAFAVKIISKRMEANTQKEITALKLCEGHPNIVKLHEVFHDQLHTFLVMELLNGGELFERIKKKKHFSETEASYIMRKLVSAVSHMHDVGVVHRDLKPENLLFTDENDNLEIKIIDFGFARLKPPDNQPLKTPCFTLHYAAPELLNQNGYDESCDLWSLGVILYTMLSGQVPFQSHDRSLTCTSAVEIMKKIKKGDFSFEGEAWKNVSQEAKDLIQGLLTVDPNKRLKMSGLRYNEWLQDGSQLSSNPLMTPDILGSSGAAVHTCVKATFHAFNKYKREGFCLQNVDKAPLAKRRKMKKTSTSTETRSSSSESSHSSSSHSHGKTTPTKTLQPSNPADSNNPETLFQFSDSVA
Mitogen-activated protein kinase 1 (Homo sapiens), sequence (P28482 whole entry): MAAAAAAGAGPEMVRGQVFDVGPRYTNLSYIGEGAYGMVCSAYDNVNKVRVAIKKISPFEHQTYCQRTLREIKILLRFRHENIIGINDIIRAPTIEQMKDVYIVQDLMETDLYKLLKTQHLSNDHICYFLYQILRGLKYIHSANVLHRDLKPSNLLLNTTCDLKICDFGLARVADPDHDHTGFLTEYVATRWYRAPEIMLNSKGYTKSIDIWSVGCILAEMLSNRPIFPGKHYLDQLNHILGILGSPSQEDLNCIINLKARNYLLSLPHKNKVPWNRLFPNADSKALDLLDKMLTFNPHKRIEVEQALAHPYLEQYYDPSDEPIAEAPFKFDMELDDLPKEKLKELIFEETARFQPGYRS
Mitogen-activated protein kinase 3 (Homo sapiens), sequence (P27361 whole entry): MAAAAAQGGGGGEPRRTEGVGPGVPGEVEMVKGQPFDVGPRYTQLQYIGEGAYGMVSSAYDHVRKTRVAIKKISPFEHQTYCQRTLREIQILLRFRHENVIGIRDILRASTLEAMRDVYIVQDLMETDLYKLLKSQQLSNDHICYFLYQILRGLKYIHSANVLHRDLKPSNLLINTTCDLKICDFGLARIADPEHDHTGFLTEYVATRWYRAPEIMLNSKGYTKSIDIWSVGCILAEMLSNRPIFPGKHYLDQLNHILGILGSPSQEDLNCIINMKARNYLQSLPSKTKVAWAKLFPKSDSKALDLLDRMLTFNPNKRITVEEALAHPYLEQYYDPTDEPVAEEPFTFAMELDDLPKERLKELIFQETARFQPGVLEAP
RAC-beta serine/threonine-protein kinase (Homo sapiens), sequence (P31751 whole entry): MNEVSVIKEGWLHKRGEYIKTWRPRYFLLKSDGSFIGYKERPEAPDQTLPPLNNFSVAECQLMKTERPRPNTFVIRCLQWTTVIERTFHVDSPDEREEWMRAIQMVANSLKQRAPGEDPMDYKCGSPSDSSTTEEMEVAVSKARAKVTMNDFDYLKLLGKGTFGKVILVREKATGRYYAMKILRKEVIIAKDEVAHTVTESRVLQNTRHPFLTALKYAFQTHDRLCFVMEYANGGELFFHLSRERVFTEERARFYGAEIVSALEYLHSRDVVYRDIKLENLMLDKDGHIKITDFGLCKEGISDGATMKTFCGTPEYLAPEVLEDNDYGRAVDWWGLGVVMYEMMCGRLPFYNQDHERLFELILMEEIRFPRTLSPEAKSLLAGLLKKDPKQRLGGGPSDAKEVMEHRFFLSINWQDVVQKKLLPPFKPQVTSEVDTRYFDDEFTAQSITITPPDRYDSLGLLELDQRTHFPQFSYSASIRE

| SMILES | inhibition [2] | inhibition [3] | inhibition [4] | inhibition [5] | inhibition [6] | inhibition [7] | inhibition [8] | inhibition [9] | inhibition [10] | inhibition [11] | inhibition [13] | inhibition [14] | inhibition [15] | inhibition [16] | inhibition [17] | inhibition [18] | inhibition [19] | inhibition [20] | inhibition [21] | inhibition [22] | also measured |
| --- | --- | --- | --- | --- | --- | --- | --- | --- | --- | --- | --- | --- | --- | --- | --- | --- | --- | --- | --- | --- | --- |
| Cc1cc2c(c(N)nn2C)c(N2CCN(C)CC2)n1 |  |  |  |  |  |  |  |  |  |  |  |  |  |  |  |  |  |  |  |  | solubility [1]: 1160 µg/mL (≈ 4.47 mM) |
| Nc1n[nH]c2cc(CC3CCNCC3)[nH]c(=O)c12 | 13% | -1% | 11% | 3% | 7% | 1% | 7% | -3% | 5% | 4% | 4% | 35% | 3% | -2% | 6% | 62% | 4% | 16% | 71% | 4% | inhibition [23]: -6% |
| Nc1n[nH]c2cc(-c3cccs3)[nH]c(=O)c12 | 4% | 63% | 35% | 12% | 59% | 21% | 63% | 69% | 67% | 15% | 89% | 58% | 6% | 15% | 5% | 63% | 74% | 44% | 79% | 58% | inhibition [23]: 5% |
| Cc1cc2c(cn1)c(N)nn2C | 0% | 1% | 1% | 9% | 3% | -3% | 2% | 2% | 3% | 6% | 6% | -2% | 2% | 2% | -2% | -2% | 3% | 10% | 1% | 4% | inhibition [23]: -3% |

Further lines, with some results ahead:

| inhibition [2] | inhibition [3] | inhibition [4] | inhibition [5] | inhibition [6] | inhibition [7] | inhibition [8] | inhibition [9] | inhibition [10] | inhibition [11] | inhibition [13] | inhibition [14] | inhibition [15] | inhibition [16] | inhibition [17] | inhibition [18] | inhibition [19] | inhibition [20] | inhibition [21] | inhibition [22] | SMILES | also measured |
| --- | --- | --- | --- | --- | --- | --- | --- | --- | --- | --- | --- | --- | --- | --- | --- | --- | --- | --- | --- | --- | --- |
| 3% | 40% | 22% | 1% | 21% | 14% | 14% | 48% | 34% | 12% | 41% | 39% | 3% | 4% | 4% | 65% | 58% | 12% | 75% | 40% | CC(C)(C)c1cc2[nH]nc(N)c2c(=O)[nH]1 | inhibition [12]: -9% |
| 7% | 23% | 14% | 5% | 4% | 5% | 39% | 32% | 34% | 10% | 86% | 22% | 7% | 11% | 2% | 15% | 40% | 3% | 50% | 45% | Cc1cc2nc(-c3ccccc3)nc(N)c2c(=O)[nH]1 | inhibition [23]: 5% |
| 3% | 6% | 2% | 2% | 4% | 1% | 4% | -3% | 32% | 3% | 10% | 3% | 3% | -1% | 2% | 3% | 2% | 0% | 1% | 0% | COCCNc1nc(C)cc2nn(-c3ccccc3)c(N)c12 | inhibition [23]: -1% |
